According to paper PMC3822732 (Journal of Cellular and Molecular Medicine, 2009):
Where two headings read alike, the source gives them in different places.

Tests used:
LRP-1 = details: read-out: Affinity for LRP-1; in other cell types; cited from earlier work
LRP-1 (Homo sapiens) [1] = biological target: LRP-1 (Homo sapiens) (UniProt Q07954); details: cited from earlier work
[2] = tested on: bovine brain capillary endothelial cell monolayers; details: cited from earlier work
RBE4 cells = test: [125I]-Angiopep-2 uptake assay in brain endothelial cells; format: cell-based, rat; details: [125I]-Angiopep-2 100 nM; poly-L-lysine 350 μg/ml, protamine 40 μg/ml
Outline: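 RBE4 brain endothelial cells were grown on collagen I in α-MEM/Ham's F-12 (1:1) with 10% heat-inactivated FCS, G418 and bFGF, seeded at 5 × 10⁴ cells/well and fed 3 days. Subconfluent cells in Ringer/HEPES pH 7.4 took up the tracer for 2 min at 37°C with a polycation, ± unlabelled peptide. Cells were lysed in 0.3 M NaOH and gamma counted, with unlabelled-cell background subtracted, in quadruplicate.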

[3] = cited from earlier work
[4] = in situ brain perfusion; cited from earlier work
[5] = Immunohistochemical detection of Angiopep-2 in brain with anti-Angiopep-2 pAb; details: mice, 20 mg/kg tail vein, 60 min uptake, cold saline perfusion
endothelial cells = test: Endothelial cells exposed to Angiopep-2; format: cell-based; details: data not shown
[6] = after in situ perfusion; cited from earlier work
LRP-1 (Homo sapiens) [7] = biological target: LRP-1 (Homo sapiens) (UniProt Q07954); details: cited from earlier work; remark: listed apart in the source

LRP-1 (Homo sapiens), sequence (Q07954 20-4544): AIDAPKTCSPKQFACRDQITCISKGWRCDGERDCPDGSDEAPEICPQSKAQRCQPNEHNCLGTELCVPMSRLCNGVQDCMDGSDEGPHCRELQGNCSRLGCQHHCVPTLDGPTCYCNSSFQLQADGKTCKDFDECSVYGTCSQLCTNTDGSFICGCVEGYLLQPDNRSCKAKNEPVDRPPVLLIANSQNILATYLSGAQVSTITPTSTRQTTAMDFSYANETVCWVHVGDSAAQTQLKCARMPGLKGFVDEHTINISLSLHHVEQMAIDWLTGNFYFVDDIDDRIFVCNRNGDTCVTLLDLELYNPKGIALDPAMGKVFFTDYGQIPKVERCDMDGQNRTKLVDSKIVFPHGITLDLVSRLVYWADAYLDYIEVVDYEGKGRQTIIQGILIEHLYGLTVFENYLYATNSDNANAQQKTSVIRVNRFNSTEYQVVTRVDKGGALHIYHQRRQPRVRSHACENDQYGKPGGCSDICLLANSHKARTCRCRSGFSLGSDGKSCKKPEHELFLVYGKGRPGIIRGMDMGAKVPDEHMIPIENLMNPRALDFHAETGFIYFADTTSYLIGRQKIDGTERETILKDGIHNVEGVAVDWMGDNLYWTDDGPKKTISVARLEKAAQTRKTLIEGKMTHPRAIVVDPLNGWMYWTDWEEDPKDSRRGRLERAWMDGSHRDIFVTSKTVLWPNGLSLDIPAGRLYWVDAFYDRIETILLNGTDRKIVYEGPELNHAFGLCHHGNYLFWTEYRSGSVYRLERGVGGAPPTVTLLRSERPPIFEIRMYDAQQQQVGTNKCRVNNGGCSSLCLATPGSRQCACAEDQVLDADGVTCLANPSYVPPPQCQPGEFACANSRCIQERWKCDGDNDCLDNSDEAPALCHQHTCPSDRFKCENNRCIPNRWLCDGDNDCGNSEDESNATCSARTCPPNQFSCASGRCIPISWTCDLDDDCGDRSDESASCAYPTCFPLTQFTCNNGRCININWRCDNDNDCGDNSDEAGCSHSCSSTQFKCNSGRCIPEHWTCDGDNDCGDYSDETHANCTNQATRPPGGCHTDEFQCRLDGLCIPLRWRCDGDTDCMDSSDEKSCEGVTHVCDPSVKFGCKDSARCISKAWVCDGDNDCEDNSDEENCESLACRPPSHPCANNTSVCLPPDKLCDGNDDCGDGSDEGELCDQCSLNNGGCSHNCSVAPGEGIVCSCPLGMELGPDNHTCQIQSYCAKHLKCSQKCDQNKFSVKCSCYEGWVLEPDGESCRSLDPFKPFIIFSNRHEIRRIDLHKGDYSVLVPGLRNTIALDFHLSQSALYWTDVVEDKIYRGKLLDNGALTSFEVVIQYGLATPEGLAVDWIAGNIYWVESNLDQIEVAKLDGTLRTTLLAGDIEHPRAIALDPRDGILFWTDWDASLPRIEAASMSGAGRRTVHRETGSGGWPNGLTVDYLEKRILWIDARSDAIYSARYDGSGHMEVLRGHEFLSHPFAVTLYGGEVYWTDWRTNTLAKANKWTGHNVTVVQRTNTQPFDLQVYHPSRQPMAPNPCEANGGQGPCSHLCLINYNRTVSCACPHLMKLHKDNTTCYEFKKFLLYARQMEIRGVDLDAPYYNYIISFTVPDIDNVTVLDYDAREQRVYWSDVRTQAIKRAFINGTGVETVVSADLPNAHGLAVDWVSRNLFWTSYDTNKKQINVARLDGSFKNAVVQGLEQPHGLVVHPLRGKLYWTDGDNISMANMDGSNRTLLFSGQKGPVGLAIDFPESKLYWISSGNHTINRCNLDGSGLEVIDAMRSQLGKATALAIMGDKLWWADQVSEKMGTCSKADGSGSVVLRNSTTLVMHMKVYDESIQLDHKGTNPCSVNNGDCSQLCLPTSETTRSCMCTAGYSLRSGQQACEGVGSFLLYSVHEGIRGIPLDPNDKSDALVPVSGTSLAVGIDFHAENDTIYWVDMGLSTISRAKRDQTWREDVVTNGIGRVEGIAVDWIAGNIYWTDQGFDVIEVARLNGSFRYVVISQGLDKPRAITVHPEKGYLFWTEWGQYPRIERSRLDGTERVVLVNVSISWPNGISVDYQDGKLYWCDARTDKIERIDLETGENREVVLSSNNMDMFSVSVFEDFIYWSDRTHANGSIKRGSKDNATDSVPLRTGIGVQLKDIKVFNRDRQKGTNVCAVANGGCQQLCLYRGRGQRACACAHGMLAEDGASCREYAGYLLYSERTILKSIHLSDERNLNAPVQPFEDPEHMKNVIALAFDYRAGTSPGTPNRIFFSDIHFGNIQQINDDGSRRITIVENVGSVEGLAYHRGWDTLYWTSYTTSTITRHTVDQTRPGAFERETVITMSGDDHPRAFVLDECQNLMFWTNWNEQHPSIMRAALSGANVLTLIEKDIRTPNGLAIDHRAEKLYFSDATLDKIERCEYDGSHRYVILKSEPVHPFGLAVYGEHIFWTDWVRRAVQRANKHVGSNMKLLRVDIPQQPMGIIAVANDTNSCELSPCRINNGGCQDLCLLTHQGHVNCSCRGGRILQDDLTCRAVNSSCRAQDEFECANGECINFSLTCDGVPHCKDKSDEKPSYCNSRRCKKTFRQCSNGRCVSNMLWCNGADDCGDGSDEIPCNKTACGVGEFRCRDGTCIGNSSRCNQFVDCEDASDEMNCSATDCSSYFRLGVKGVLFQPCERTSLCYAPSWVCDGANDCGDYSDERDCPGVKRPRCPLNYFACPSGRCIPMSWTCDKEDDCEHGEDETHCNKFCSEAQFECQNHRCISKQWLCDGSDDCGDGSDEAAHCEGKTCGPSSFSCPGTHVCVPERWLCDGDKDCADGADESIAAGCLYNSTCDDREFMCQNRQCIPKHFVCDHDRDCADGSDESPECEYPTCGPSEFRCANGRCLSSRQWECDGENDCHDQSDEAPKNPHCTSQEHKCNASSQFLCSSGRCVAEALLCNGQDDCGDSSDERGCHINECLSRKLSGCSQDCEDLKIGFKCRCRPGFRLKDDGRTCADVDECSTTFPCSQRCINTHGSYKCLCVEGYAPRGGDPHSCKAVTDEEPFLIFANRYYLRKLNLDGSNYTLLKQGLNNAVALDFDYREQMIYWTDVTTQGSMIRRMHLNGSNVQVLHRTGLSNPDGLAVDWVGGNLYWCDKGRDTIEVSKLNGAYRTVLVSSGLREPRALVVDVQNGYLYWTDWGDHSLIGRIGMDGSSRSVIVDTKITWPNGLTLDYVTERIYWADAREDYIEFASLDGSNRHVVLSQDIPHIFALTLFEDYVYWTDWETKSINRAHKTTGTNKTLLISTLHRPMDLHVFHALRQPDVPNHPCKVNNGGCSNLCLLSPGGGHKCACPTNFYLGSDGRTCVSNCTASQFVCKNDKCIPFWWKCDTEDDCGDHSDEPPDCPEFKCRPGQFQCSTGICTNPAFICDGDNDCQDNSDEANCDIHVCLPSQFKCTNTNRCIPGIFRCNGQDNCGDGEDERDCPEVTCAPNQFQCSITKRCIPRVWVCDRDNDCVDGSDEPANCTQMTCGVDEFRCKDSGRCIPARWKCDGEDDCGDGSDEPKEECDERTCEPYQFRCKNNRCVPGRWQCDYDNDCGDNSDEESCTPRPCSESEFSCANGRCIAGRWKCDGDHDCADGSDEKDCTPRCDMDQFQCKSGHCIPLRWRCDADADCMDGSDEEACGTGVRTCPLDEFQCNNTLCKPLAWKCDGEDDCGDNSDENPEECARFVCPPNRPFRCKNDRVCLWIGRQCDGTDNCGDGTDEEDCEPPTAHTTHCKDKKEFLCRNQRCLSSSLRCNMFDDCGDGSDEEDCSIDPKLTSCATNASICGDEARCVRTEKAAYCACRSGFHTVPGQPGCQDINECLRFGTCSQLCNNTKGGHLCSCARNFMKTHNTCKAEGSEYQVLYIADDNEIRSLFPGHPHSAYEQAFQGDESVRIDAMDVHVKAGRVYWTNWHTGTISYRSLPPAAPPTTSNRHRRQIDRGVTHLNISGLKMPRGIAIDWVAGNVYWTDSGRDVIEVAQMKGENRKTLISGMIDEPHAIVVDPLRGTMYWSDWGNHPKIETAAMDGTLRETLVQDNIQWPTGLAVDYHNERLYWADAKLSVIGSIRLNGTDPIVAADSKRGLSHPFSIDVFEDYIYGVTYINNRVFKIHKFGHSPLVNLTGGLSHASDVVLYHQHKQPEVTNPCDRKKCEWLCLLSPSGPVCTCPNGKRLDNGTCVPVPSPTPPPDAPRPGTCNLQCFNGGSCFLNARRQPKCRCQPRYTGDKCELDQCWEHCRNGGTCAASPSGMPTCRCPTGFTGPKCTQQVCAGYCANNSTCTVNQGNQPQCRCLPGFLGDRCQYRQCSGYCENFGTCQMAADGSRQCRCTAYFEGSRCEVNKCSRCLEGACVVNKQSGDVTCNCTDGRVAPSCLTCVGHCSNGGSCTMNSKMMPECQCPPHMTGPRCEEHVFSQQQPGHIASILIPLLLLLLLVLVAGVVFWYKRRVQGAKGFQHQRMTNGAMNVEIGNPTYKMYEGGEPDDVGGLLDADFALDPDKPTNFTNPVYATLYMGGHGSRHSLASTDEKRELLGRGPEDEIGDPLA
receptor-associated protein (RAP), sequence (P30533 35-357): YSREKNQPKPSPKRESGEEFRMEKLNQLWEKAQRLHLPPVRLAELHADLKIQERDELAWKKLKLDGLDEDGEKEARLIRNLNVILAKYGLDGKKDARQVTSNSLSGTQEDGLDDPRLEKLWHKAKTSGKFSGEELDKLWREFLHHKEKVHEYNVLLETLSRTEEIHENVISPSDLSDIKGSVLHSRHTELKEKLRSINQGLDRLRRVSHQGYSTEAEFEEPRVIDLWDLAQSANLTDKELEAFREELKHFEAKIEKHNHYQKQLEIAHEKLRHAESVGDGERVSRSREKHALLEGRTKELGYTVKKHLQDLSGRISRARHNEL

RAP: receptor-associated protein, an LRP ligand
Kd (LRP-1): ~2 nM

α2-macroglobulin (from UniProt P01023)
Kd (LRP-1 (Homo sapiens) [1]): 2 nM

α2-macroglobulin: LRP-1 ligand
Kd (LRP-1): ~2 nM

TFFYGGSRGRRNNFRTEEY [Angiopep-7]
In vitro BBB transcytosis [2]: did not exhibit in vitro transcytosis

poly-L-glutamine
Inhibition of [125I]-Angiopep-2 uptake into RBE4 cells (RBE4 cells): unaffected

Cy5.5
Passage of free dye across the BBB [3]: does not cross the BBB

TFFYGGSRGKRNNFKTEEY [Angiopep-2]
Permeability of the BBB to inulin in the presence of Angiopep-2 [4]: unaffected
Immunohistochemical detection in brain after IV bolus injection [5]: present in the brain parenchyma
Effect of exposure to Angiopep-2 on endothelial cells (endothelial cells): unaffected
In vitro BBB transcytosis [2]: high BBB transcytosis in vitro
Apparent distribution volume in brain parenchyma vs transferrin [6]: greater apparent distribution volume in brain parenchyma than transferrin

receptor-associated protein (RAP) (from UniProt P30533)
Kd (LRP-1 (Homo sapiens) [7]): 2 nM

protamine
Inhibition of [125I]-Angiopep-2 uptake into RBE4 cells (RBE4 cells): 79%

poly-L-lysine
Inhibition of [125I]-Angiopep-2 uptake into RBE4 cells (RBE4 cells): 69%
